Assay results reported in ChEMBL document CHEMBL2311425, “Histone deacetylase (HDAC) inhibitors with a novel connecting unit linker region reveal a selectivity profile for HDAC4 and HDAC5 with improved activity against chemoresistant cancer cells” (J Med Chem, 2013).

Experiments:
CAL-27 [1] = assay: Potentiation of 5 uM cisplatin-induced toxicity in 1 uM cisplatin resistant human CAL27 cells at 1 uM pretreated for 48 hrs followed by 1 uM cisplatin treatment by MTT assay; type: functional
A2780 [2] = assay: Potentiation of cisplatin-induced toxicity in cisplatin resistant human A2780 cells at 1 uM pretreated for 48 hrs followed by cisplatin treatment by MTT assay; type: functional
Procedure, shortened: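 Resistant sublines pretreated 48 h with 1 μM HDAC inhibitor, then cisplatin over a concentration range for 72 h; MTT viability read at 544/690 nm. Cisplatin IC50 from four-parameter logistic fit of pooled data (≥3 experiments, triplicate); shift factor = IC50 of cisplatin alone divided by IC50 of the combination.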

Histone deacetylase [3] = assay: Inhibition of HDAC in cisplatin sensitive human MDA-MB-231 cells after 18 hrs by fluorescence assay; type: cell-based
Histone deacetylase [4] = assay: Inhibition of HDAC in cisplatin resistant human A2780 cells after 18 hrs by fluorescence assay; type: cell-based
KYSE-510 [5] = assay: Potentiation of 1 uM cisplatin-induced toxicity in 0.5 uM cisplatin resistant human KYSE-510 cells at 1 uM pretreated for 48 hrs followed by 0.5 uM cisplatin treatment by MTT assay; type: functional
KYSE-510 [6] = assay: Potentiation of 8 uM cisplatin-induced toxicity in 0.5 uM cisplatin resistant human KYSE-510 cells at 1.5 uM pretreated for 48 hrs followed by 0.5 uM cisplatin treatment by MTT assay; type: functional
KYSE-510 [7] = assay: Potentiation of 0.75 uM cisplatin-induced toxicity in 0.5 uM cisplatin resistant human KYSE-510 cells at 1.5 uM pretreated for 48 hrs followed by 0.5 uM cisplatin treatment by MTT assay; type: functional
Procedure, shortened: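 Cisplatin-resistant Kyse510 CisR (derived by weekly cycles of cisplatin over 24−30 weeks), grown in RPMI 1640 with 10% FCS at 37 °C, 5% CO₂. Test agent added 48 h before cisplatin, then 72 h further incubation. Viability by MTT (read at 544/690 nm) relative to untreated control wells. Combination index by Chou−Talalay method. Mean of three experiments.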

MDA-MB-231 [8] = assay: Potentiation of 10 uM cisplatin-induced toxicity in 1 uM cisplatin resistant human MDA-MB-231 cells at 0.25 uM pretreated for 48 hrs followed by 1 uM cisplatin treatment by MTT assay; type: functional
CAL-27 [9] = assay: Potentiation of 10 uM cisplatin-induced toxicity in 1 uM cisplatin resistant human CAL27 cells at 0.5 uM pretreated for 48 hrs followed by 1 uM cisplatin treatment by MTT assay; type: functional
CAL-27 [10] = assay: Potentiation of 5 uM cisplatin-induced toxicity in 1 uM cisplatin resistant human CAL27 cells at 1.5 uM pretreated for 48 hrs followed by 1 uM cisplatin treatment by MTT assay; type: functional
CAL-27 [11] = assay: Potentiation of 2.5 uM cisplatin-induced toxicity in 1 uM cisplatin resistant human CAL27 cells at 0.5 uM pretreated for 48 hrs followed by 1 uM cisplatin treatment by MTT assay; type: functional
A2780 [12] = assay: Potentiation of 5 uM cisplatin-induced toxicity in 5 uM cisplatin resistant human A2780 cells at 1 uM pretreated for 48 hrs followed by 5 uM cisplatin treatment by MTT assay; type: functional
A2780 [13] = assay: Potentiation of 5 uM cisplatin-induced toxicity in 5 uM cisplatin resistant human A2780 cells at 0.25 uM pretreated for 48 hrs followed by 5 uM cisplatin treatment by MTT assay; type: functional
Histone deacetylase 1 = Histone deacetylase 1 (Homo sapiens, UniProt Q13547); assay: Inhibition of human HDAC1 by fluorescence assay
Sequence of Histone deacetylase 1 (Q13547 whole entry): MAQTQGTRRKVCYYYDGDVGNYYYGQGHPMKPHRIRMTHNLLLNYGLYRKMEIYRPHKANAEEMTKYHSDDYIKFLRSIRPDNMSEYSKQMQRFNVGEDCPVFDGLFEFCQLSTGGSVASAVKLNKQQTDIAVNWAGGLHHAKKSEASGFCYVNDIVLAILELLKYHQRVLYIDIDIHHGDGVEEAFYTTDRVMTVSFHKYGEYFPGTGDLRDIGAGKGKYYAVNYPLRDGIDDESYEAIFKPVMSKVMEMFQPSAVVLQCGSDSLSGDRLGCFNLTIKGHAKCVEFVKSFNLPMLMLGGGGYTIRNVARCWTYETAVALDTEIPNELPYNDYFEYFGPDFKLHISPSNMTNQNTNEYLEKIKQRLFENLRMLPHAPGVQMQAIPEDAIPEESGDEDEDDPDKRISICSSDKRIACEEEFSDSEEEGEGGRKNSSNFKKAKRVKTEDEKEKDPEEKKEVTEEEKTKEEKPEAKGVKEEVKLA

CAL-27 [14] = assay: Potentiation of 1 uM cisplatin-induced toxicity in 1 uM cisplatin resistant human CAL27 cells at 0.5 uM pretreated for 48 hrs followed by 1 uM cisplatin treatment by MTT assay; type: functional
CAL-27 [15] = assay: Potentiation of 2.5 uM cisplatin-induced toxicity in 1 uM cisplatin resistant human CAL27 cells at 1 uM pretreated for 48 hrs followed by 1 uM cisplatin treatment by MTT assay; type: functional
Histone deacetylase [16] = assay: Inhibition of HDAC in human A2780 cells after 18 hrs by fluorescence assay; type: cell-based
KYSE-510 [17] = assay: Potentiation of 0.5 uM cisplatin-induced toxicity in 0.5 uM cisplatin resistant human KYSE-510 cells at 1.5 uM pretreated for 48 hrs followed by 0.5 uM cisplatin treatment by MTT assay; type: functional
A2780 [18] = assay: Potentiation of 8 uM cisplatin-induced toxicity in 5 uM cisplatin resistant human A2780 cells at 1.5 uM pretreated for 48 hrs followed by 5 uM cisplatin treatment by MTT assay; type: functional
A2780 [19] = assay: Potentiation of 5 uM cisplatin-induced toxicity in 5 uM cisplatin resistant human A2780 cells at 0.5 uM pretreated for 48 hrs followed by 5 uM cisplatin treatment by MTT assay; type: functional
MDA-MB-231 [20] = assay: Potentiation of 25 uM cisplatin-induced toxicity in 1 uM cisplatin resistant human MDA-MB-231 cells at 0.5 uM pretreated for 48 hrs followed by 1 uM cisplatin treatment by MTT assay; type: functional
MDA-MB-231 [21] = assay: Potentiation of 40 uM cisplatin-induced toxicity in 1 uM cisplatin resistant human MDA-MB-231 cells at 0.5 uM pretreated for 48 hrs followed by 1 uM cisplatin treatment by MTT assay; type: functional
KYSE-510 [22] = assay: Cytotoxicity against cisplatin sensitive human KYSE-510 cells after 72 hrs by MTT assay; type: functional, cell-based; conditions: KYSE-510, 72 h
KYSE-510 [23] = assay: Potentiation of 0.5 uM cisplatin-induced toxicity in 0.5 uM cisplatin resistant human KYSE-510 cells at 0.25 uM pretreated for 48 hrs followed by 0.5 uM cisplatin treatment by MTT assay; type: functional
A2780 [24] = assay: Potentiation of 8 uM cisplatin-induced toxicity in 5 uM cisplatin resistant human A2780 cells at 0.25 uM pretreated for 48 hrs followed by 5 uM cisplatin treatment by MTT assay; type: functional
A2780 [25] = assay: Potentiation of 20 uM cisplatin-induced toxicity in 5 uM cisplatin resistant human A2780 cells at 1.5 uM pretreated for 48 hrs followed by 5 uM cisplatin treatment by MTT assay; type: functional
MDA-MB-231 [26] = assay: Potentiation of […] cisplatin-induced toxicity in 1 uM cisplatin resistant human MDA-MB-231 cells at 0.25 uM pretreated for 48 hrs followed by 1 uM cisplatin treatment by MTT assay; type: functional
A2780 [27] = assay: Potentiation of 1 uM cisplatin-induced toxicity in 5 uM cisplatin resistant human A2780 cells at 1.5 uM pretreated for 48 hrs followed by 5 uM cisplatin treatment by MTT assay; type: functional

For Cc1cc(C)cc(C(=O)NOCCCCCC(=O)NO)c1, the Activity (CAL-27 [1]) was “Dose-dependent effect”, the “fractional inhibitory concentration index (FICI)” value (CAL-27 [1]) was 0.26 and the Activity (A2780 [2]) was “Dose-dependent effect”. It also gave a fold change (FC) (A2780 [2]) of 4.02, an IC50 (Histone deacetylase [3]) of 460 nM and an IC50 (Histone deacetylase [4]) of 320 nM. The Activity (KYSE-510 [5]) was “Dose-dependent effect”, the “fractional inhibitory concentration index (FICI)” value (KYSE-510 [5]) was 0.05 and the Activity (KYSE-510 [6]) was “Dose-dependent effect”. For the same compound, the “fractional inhibitory concentration index (FICI)” value (KYSE-510 [6]) was 0.16, the Activity (KYSE-510 [7]) was “Dose-dependent effect” and the “fractional inhibitory concentration index (FICI)” value (KYSE-510 [7]) was 0.05. For the same compound, the Activity (MDA-MB-231 [8]) was “Dose-dependent effect”, the Activity (CAL-27 [9]) was “Dose-dependent effect” and the “fractional inhibitory concentration index (FICI)” value (CAL-27 [9]) was 0.41. The Activity (CAL-27 [10]) was “Dose-dependent effect”, the “fractional inhibitory concentration index (FICI)” value (CAL-27 [10]) was 0.22 and the Activity (CAL-27 [11]) was “Dose-dependent effect”. The Activity (A2780 [12]) was “Dose-dependent effect”, the “fractional inhibitory concentration index (FICI)” value (A2780 [12]) was 0.64 and the Activity (A2780 [13]) was “Dose-dependent effect”. For the same compound, the “fractional inhibitory concentration index (FICI)” value (A2780 [13]) was 0.85, the IC50 (Histone deacetylase 1) was 320 nM and the Activity (CAL-27 [14]) was “Dose-dependent effect”. For the same compound, the “fractional inhibitory concentration index (FICI)” value (CAL-27 [14]) was less than 0.2, the Activity (CAL-27 [15]) was “Dose-dependent effect” and the “fractional inhibitory concentration index (FICI)” value (CAL-27 [15]) was 0.38. The IC50 (Histone deacetylase [16]) was 650 nM, the Activity (KYSE-510 [17]) was “Dose-dependent effect” and the “fractional inhibitory concentration index (FICI)” value (KYSE-510 [17]) was 0.06. For the same compound, the Activity (A2780 [18]) was “Dose-dependent effect”, the “fractional inhibitory concentration index (FICI)” value (A2780 [18]) was 0.74 and the Activity (A2780 [19]) was “Dose-dependent effect”. For the same compound, the “fractional inhibitory concentration index (FICI)” value (A2780 [19]) was 0.73, the Activity (MDA-MB-231 [20]) was “Dose-dependent effect” and the “fractional inhibitory concentration index (FICI)” value (MDA-MB-231 [20]) was 0.79. For the same compound, the Activity (MDA-MB-231 [21]) was “Dose-dependent effect”, the “fractional inhibitory concentration index (FICI)” value (MDA-MB-231 [21]) was 0.88 and the IC50 (KYSE-510 [22]) was 2960 nM. The Activity (KYSE-510 [23]) was “Dose-dependent effect”, the “fractional inhibitory concentration index (FICI)” value (KYSE-510 [23]) was 0.18 and the Activity (A2780 [24]) was “Dose-dependent effect”. The “fractional inhibitory concentration index (FICI)” value (A2780 [24]) was 0.78, the Activity (A2780 [25]) was “Dose-dependent effect” and the “fractional inhibitory concentration index (FICI)” value (A2780 [25]) was 0.64. For the same compound, the Activity (MDA-MB-231 [26]) was “Dose-dependent effect”, the “fractional inhibitory concentration index (FICI)” value (MDA-MB-231 [26]) was 0.9 and the Activity (A2780 [27]) was “Dose-dependent effect”. For the same compound, the “fractional inhibitory concentration index (FICI)” value (A2780 [27]) was 0.97.
